Measurements reported in ChEMBL document CHEMBL5331128, “Alicyclic Ring Size Variation of 4-Phenyl-2-naphthoic Acid Derivatives as P2Y14 Receptor Antagonists” (J Med Chem, 2023).
Active and inactive are the calls of the source.

Legend:
[1] = Prodrug conversion in CD-1 mouse plasma assessed as AUC (0 to infinity) of 4-(4-(piperidin-4-yl)phenyl)-7-(4-(trifluoromethyl)phenyl)-2-naphthoic acid at 10 mg/kg,po and measured upto 24 hrs by LC-MS/MS analysis; format: ADME, organism-based; set-up: time < 24 hrs, dose 10 mg/kg, route po; details: in vivo
Method in brief: (§1)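 Female CD1 mice given double ester/carbamate prodrug by oral gavage. Plasma levels of both prodrug and released parent acid followed over time to give Cmax, t1/2, AUCinf and %F.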

Mus musculus [2] = assay: Antiallodynic activity in CCI surgery neuropathic pain Hsd:ICR mouse model assessed as reversal of mechano-allodynia by measuring paw withdrawal threshold at 10 micromol/kg,ip and measured upto 5 days by von frey test; format: functional, organism-based; details: dose 10.0 µmol/kg, time <= 5.0 day
Method in brief: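 CCI neuropathic pain in adult male Hsd:ICR (CD-1) mice (20–30 g). Single i.p. injection on day 7 after sciatic nerve constriction, at peak pain. Vehicle 10% (Kolliphor HS 15:DMSO 5:95) in saline, 0.2 mL. Paw withdrawal threshold by von Frey filaments on ipsilateral and contralateral hindpaws. Mean ± SD; two-way ANOVA with Dunnett's test versus day 0 and day 7.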

[3] = Half life in CD-1 mouse at 10 mg/kg,po and measured upto 24 hrs by LC-MS/MS analysis; format: ADME, organism-based; details: in vivo; method in brief: as §1
[4] = Cmax in CD-1 mouse at 10 mg/kg,po and measured at 1 hrs by LC-MS/MS analysis; format: ADME, organism-based; set-up: dose 10 mg/kg, time 1 hrs, route po; details: in vivo; method in brief: as §1
[5] = Oral bioavailability in CD-1 mouse at 10 mg/kg and measured upto 24 hrs by LC-MS/MS analysis; format: ADME, organism-based; details: in vivo; method in brief: as §1
[6] = Prodrug conversion in CD-1 mouse plasma assessed as Tmax of 4-(4-(piperidin-4-yl)phenyl)-7-(4-(trifluoromethyl)phenyl)-2-naphthoic acid at 10 mg/kg,po and measured upto 24 hrs by LC-MS/MS analysis; format: ADME, organism-based; details: in vivo
Method in brief: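 Double prodrug of the active acid given by oral gavage to female CD1 mice. Plasma levels of prodrug and released active drug followed over time to establish the conversion course. Peak time read for the active drug.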

[7] = Prodrug conversion in CD-1 mouse plasma assessed as Cmax of 4-(4-(piperidin-4-yl)phenyl)-7-(4-(trifluoromethyl)phenyl)-2-naphthoic acid at 10 mg/kg,po and measured upto 24 hrs by LC-MS/MS analysis; format: ADME, organism-based; set-up: dose 10 mg/kg, time < 24 hrs, route po; details: in vivo; method in brief: as §1
Mus musculus [8] = assay: Antiallodynic activity in CCI surgery neuropathic pain Hsd:ICR mouse model assessed as reversal of mechano-allodynia by measuring paw withdrawal threshold at 10 micromol/kg,po and measured upto 6 hrs by von frey test; format: functional, organism-based; details: dose 10.0 µmol/kg
Method in brief: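 CCI neuropathic pain in adult male CD-1 mice. Single oral gavage dose of 10 μmol/kg on day 7 post-surgery. Vehicle 5% DMSO + 10% (Kolliphor HS 15:DMSO 5:95) in 0.5% methylcellulose, 0.2 mL. Von Frey paw withdrawal threshold on both hindpaws. Mean ± SD; two-way ANOVA with Dunnett's test.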

[9] = AUC (0 to infinity) in CD-1 mouse at 10 mg/kg,po and measured upto 24 hrs by LC-MS/MS analysis; format: ADME, organism-based; set-up: time < 24 hrs, dose 10 mg/kg, route po; details: in vivo; method in brief: as §1

- AUC [1]: 515 ng·h/mL
- t1/2 [3]: 1.45 h
- Cmax [4]: 2000 ng/mL
- bioavailability [5]: 6.9%
- Tmax [6]: 7 h
- Cmax [7]: 33 ng/mL
- AUC(0-inf) [9]: 1780 ng·h/mL
Structure (SMILES): CCOC(=O)N1CCC(c2ccc(-c3cc(C(=O)OCC(=O)N(C)C)cc4cc(-c5ccc(C(F)(F)F)cc5)ccc34)cc2)CC1
- Activity (Mus musculus [2]): Active
- Activity (Mus musculus [8]): Active
